From publication PMC12627342 (Journal of Advanced Research, 2025)

Assays:
B. subtilis ATCC 6633 = experiment: MIC assay; type: cell-based; settings: B. subtilis ATCC 6633, Gram-positive
In short: (§1)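 Broth microdilution: test compound dissolved in physiological saline, two-fold serially diluted across wells (50 μL broth each). 50 μL bacterial suspension added (1.0 × 10⁶ CFU/mL). Incubation 16 h at 37 °C with constant agitation. MIC read visually together with absorbance at 600 nm. Each sample run in triplicate.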

S. aureus (MDR) = experiment: MIC assay; type: cell-based; settings: Gram-positive
In short: as §1

E. coli ATCC 25922 = experiment: MIC assay; type: cell-based; settings: E. coli ATCC 25922, Gram-negative
In short: as §1

E. aerogenes (MDR) = experiment: MIC assay; type: cell-based; settings: Gram-negative
In short: as §1

A. baumannii (MDR) = experiment: MIC assay; type: cell-based; settings: Gram-negative
In short: as §1

C. freundii (MDR) = experiment: MIC assay; type: cell-based; settings: Gram-negative
In short: as §1

[1] = test system: human red blood cells (hRBCs); experiment: Hemolytic assay; type: cell-based; settings: median hemolytic concentration, 5 % hRBCs, 1 h, 37 °C
In short: (§2)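 Human erythrocytes from heparinised blood, washed three times in PBS (centrifuged 1800 rpm, 4 °C, 5 min), used as a 5 % (v/v) suspension. Peptide two-fold dilutions in PBS, final 0.78–50 μM. Incubation 1 h at 37 °C, then 3000 rpm for 5 min; supernatant hemoglobin read at A405. Controls: PBS (0 %) and 1 % Triton X-100 (100 %). Five replicates; HC₅₀ derived as median hemolytic concentration.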

Cytotoxicity assay = type: cell-based, human
In short: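 293T human embryonic kidney cells were seeded and grown 24 h, then exposed for 24 h to a concentration series of test compound in DMEM. CCK-8 reagent was added for 2 h at 37 °C, and absorbance was read at 450 nm. Five replicates per sample.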

all bacteria tested = experiment: Geometric mean of MICs and selectivity index, all bacteria; type: cell-based; settings: geometric mean of MICs against all bacteria
In short: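 Geometric mean of the broth-microdilution MICs (μM) across all bacterial strains tested. It serves as the denominator of the selectivity index, SI = HC₅₀ (μM) / GM.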

Gram-positive bacteria = experiment: Geometric mean of MICs and selectivity index, Gram-positive bacteria; type: cell-based; settings: geometric mean of MICs
Gram-negative bacteria = experiment: Geometric mean of MICs and selectivity index, Gram-negative bacteria; type: cell-based; settings: geometric mean of MICs
Hemolytic assay = type: cell-based, human
In short: as §2

Plasma stability by HPLC = type: in vitro ADME; settings: human, human plasma 25 % (v/v)
In short: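 An 8 mM aqueous stock of peptide (1 mL) was added to 3 mL of 25 % (v/v) human plasma and incubated at 37 °C with agitation, sampling from 0–48 h and up to 14 days. Each sample was quenched with an equal volume of 90 % acetonitrile/10 % TFA, cooled to 4 °C and spun at 10000 rpm for 10 min. Supernatant was quantified by HPLC against standard curves (0.0625–8 mM). Triplicates.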

[2] = commercially available antimicrobial peptide drug; cited from earlier work

What does the source list for “Ac-GLFKFLRKFFNFIKR-NH2 [P-γ, Ac-GLFKFLRKFFNFIKR-NH2]”?
MIC (B. subtilis ATCC 6633): 12.5 µM; MIC (S. aureus (MDR)): 50 µM; MIC (E. coli ATCC 25922): 12.5 µM; MIC (E. aerogenes (MDR)): 50 µM; MIC (A. baumannii (MDR)): 12.5 µM; MIC (C. freundii (MDR)): 50 µM

Which MIC (B. subtilis ATCC 6633) does the source give for “Ac-GLFKFLRKFFNKIKR-NH2 [P-β, Ac-GLFKFLRKFFNKIKR-NH2]” here?
The MIC was 6.25 µM.

What about the MIC (S. aureus (MDR)) of the same substance?
Its MIC is 6.25 µM.

And the MIC (E. coli ATCC 25922)?
Its MIC is 6.25 µM.

And the MIC (E. aerogenes (MDR))?
The MIC was 12.5 µM.

And the MIC (A. baumannii (MDR))?
The MIC was 6.25 µM.

And the MIC (C. freundii (MDR))?
The MIC was 6.25 µM.

And the HC50 [1]?
Its HC50 is 136.69 µM.

And the CC50 (Cytotoxicity assay)?
Its CC50 is 28.2 µM.

And the GMall (all bacteria tested)?
The GMall was 7.02 µM.

What about the “GM+” value (Gram-positive bacteria) of the same substance?
The value was 6.25 µM.

What about the GM- (Gram-negative bacteria) of the same substance?
Its GM- is 7.43 µM.

What does the source list for “Ac-GLRKALRKFANKIKR-NH2 [P-α-05, Ac-GLRKALRKFANKIKR-NH2]”?
MIC (B. subtilis ATCC 6633): 25 µM; MIC (S. aureus (MDR)): 50 µM; MIC (E. coli ATCC 25922): 50 µM; MIC (E. aerogenes (MDR)): 50 µM; MIC (A. baumannii (MDR)): 50 µM; MIC (C. freundii (MDR)): 50 µM

With “Ac-GLRKFLRKFFNKIKR-NH2 [P-α, Ac-GLRKFLRKFFNKIKR-NH2]” as the substance, how does the MIC (B. subtilis ATCC 6633) read?
Its MIC is 6.25 µM.

What about the MIC (S. aureus (MDR)) of the same substance?
Its MIC is 6.25 µM.

What about the MIC (E. coli ATCC 25922) of the same substance?
The MIC was 6.25 µM.

What about the MIC (E. aerogenes (MDR)) of the same substance?
Its MIC is 12.5 µM.

And the MIC (A. baumannii (MDR))?
The MIC was 6.25 µM.

And the MIC (C. freundii (MDR))?
The MIC was 6.25 µM.

What about the hemolysis at 50 µM (Hemolytic assay) of the same substance?
Its hemolysis at 50 µM is 1.5%.

And the GMall (all bacteria tested)?
Its GMall is 7.02 µM.

What about the “GM+” value (Gram-positive bacteria) of the same substance?
The value was 6.25 µM.

What about the GM- (Gram-negative bacteria) of the same substance?
The GM- was 14.87 µM.

And the half-life at 2 mM (Plasma stability by HPLC)?
The half-life at 2 mM was 917 min.

For “Ac-GLRKILRKFINKIKR-NH2 [P-α-03, Ac-GLRKILRKFINKIKR-NH2]”, which MIC (B. subtilis ATCC 6633) is on record?
Its MIC is 3.125 µM.

What about the MIC (S. aureus (MDR)) of the same substance?
Its MIC is 6.25 µM.

And the MIC (E. coli ATCC 25922)?
Its MIC is 3.125 µM.

And the MIC (E. aerogenes (MDR))?
Its MIC is 12.5 µM.

What about the MIC (A. baumannii (MDR)) of the same substance?
The MIC was 6.25 µM.

What about the MIC (C. freundii (MDR)) of the same substance?
The MIC was 6.25 µM.

Which MIC (B. subtilis ATCC 6633) does the source give for “Ac-GLRKLLRKFLNKIKR-NH2 [P-α-04, Ac-GLRKLLRKFLNKIKR-NH2]” here?
Its MIC is 3.125 µM.

What about the MIC (S. aureus (MDR)) of the same substance?
Its MIC is 3.125 µM.

What about the MIC (E. coli ATCC 25922) of the same substance?
Its MIC is 3.125 µM.

And the MIC (E. aerogenes (MDR))?
The MIC was 6.25 µM.

What about the MIC (A. baumannii (MDR)) of the same substance?
Its MIC is 6.25 µM.

What about the MIC (C. freundii (MDR)) of the same substance?
The MIC was 3.125 µM.

And the HC50 [1]?
Its HC50 is greater than 1000 µM.

What about the CC50 (Cytotoxicity assay) of the same substance?
Its CC50 is 193 µM.

What about the GMall (all bacteria tested) of the same substance?
The GMall was 3.94 µM.

And the “GM+” value (Gram-positive bacteria)?
The value was 3.13 µM.

What about the GM- (Gram-negative bacteria) of the same substance?
Its GM- is 4.42 µM.

And the half-life at 2 mM (Plasma stability by HPLC)?
Its half-life at 2 mM is 1050 min.

What does the source list for “Ac-GLRKMLRKFMNKIKR-NH2 [P-α-06, Ac-GLRKMLRKFMNKIKR-NH2]”?
MIC (B. subtilis ATCC 6633): 6.25 µM; MIC (S. aureus (MDR)): 12.5 µM; MIC (E. coli ATCC 25922): 12.5 µM; MIC (E. aerogenes (MDR)): 25 µM; MIC (A. baumannii (MDR)): 12.5 µM; MIC (C. freundii (MDR)): 6.25 µM

What does the source list for “Ac-GLRKVLRKFVNKIKR-NH2 [P-α-01, Ac-GLRKVLRKFVNKIKR-NH2]”?
MIC (B. subtilis ATCC 6633): 6.25 µM; MIC (S. aureus (MDR)): 25 µM; MIC (E. coli ATCC 25922): 12.5 µM; MIC (E. aerogenes (MDR)): 50 µM; MIC (A. baumannii (MDR)): 12.5 µM; MIC (C. freundii (MDR)): 6.25 µM

With “Ac-GLWKWLRKFWNKIKR-NH2 [P-β-02, Ac-GLWKWLRKFWNKIKR-NH2]” as the substance, how does the MIC (B. subtilis ATCC 6633) read?
Its MIC is 6.25 µM.

What about the MIC (S. aureus (MDR)) of the same substance?
Its MIC is 25 µM.

What about the MIC (E. coli ATCC 25922) of the same substance?
The MIC was 12.5 µM.

What about the MIC (E. aerogenes (MDR)) of the same substance?
The MIC was 25 µM.

What about the MIC (A. baumannii (MDR)) of the same substance?
Its MIC is 12.5 µM.

And the MIC (C. freundii (MDR))?
Its MIC is 12.5 µM.

What does the source list for Polymyxin B [reference compound]?
MIC (B. subtilis ATCC 6633): 1.56 µM; MIC (S. aureus (MDR)): 25 µM; MIC (E. coli ATCC 25922): 0.78 µM; MIC (A. baumannii (MDR)): 0.78 µM

With polymyxin E as the substance, how does the half-life [2] read?
The half-life was 23.4 min.
